Each block holds one molecule with its values, some of them ahead of it. Calls of active or inactive are those of the source. No cut-off for these calls is given here.
What was measured:
[1] = target: T1, Protein kinase C zeta type (Homo sapiens) (UniProt Q05513); test: Activation of PKCzeta at 2 uM relative to control
T1 sequence (whole entry): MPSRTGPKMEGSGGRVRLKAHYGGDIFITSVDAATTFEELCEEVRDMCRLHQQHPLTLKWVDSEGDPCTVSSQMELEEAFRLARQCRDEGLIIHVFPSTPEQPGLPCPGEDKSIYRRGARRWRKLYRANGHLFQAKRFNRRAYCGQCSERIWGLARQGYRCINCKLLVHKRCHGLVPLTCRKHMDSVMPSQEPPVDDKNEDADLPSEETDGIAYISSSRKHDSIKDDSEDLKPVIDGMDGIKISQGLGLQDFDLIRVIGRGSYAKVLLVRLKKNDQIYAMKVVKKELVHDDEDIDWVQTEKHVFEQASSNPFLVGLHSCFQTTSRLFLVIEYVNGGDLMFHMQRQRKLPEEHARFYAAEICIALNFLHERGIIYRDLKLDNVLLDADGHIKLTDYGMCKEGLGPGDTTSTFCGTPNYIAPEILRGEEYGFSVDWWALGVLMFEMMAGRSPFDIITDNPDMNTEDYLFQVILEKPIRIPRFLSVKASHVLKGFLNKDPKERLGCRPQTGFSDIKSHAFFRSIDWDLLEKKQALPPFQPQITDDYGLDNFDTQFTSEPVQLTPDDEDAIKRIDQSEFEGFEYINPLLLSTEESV

L6 = test: Cellular uptake in rat L6 cells at 20 uM up to 100 mins by mass spectroscopy analysis; assay type: ADME, cell-based; settings: l6, 100 min
[2] = target: T2, 3-phosphoinositide-dependent protein kinase 1 (Homo sapiens) (UniProt O15530); test: Increase in thermal stability of PDK1 assessed as concentration required to increase 1.5 degC thermal stability by differential scanning fluorimetry
T2 sequence (whole entry): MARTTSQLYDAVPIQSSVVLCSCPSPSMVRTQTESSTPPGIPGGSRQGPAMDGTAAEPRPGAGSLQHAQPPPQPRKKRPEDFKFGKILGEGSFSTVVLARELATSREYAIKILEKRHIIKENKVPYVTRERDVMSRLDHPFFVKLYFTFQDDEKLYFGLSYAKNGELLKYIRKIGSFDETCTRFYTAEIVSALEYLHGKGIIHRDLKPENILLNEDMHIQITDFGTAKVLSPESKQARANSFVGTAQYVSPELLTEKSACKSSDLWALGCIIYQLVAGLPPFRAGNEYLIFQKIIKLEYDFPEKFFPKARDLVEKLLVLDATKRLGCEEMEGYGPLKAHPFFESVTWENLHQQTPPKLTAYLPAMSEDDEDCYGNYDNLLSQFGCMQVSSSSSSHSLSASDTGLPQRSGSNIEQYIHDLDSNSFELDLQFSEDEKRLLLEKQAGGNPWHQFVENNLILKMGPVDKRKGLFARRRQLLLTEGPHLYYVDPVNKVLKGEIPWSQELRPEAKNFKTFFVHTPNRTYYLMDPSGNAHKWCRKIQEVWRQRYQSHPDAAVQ
In short: (§1)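 PDK1 (1 μM) in 10 mM HEPES pH 7.5, 150 mM NaCl, 1 mM DTT and 1/1000 SYPRO Orange, with ligand at 1% final DMSO, was heated from 25–70 °C in 0.3 °C steps. Tm came from a Boltzmann fit, and ΔTm is relative to DMSO control, each point from duplicates. EC50 was fitted from ΔTm versus concentration, along with the concentration giving a 1.5 °C shift.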

[3] = target: T1, Protein kinase C zeta type (Homo sapiens); test: Activation of PKCzeta at 50 uM relative to control
[4] = Activation of RSK at 50 uM relative to control
[5] = target: Serine/threonine-protein kinase N2 (Homo sapiens) (UniProt Q16513); test: Activation of PRK2 at 50 uM relative to control
[6] = target: T2, 3-phosphoinositide-dependent protein kinase 1 (Homo sapiens); test: Activation of PDK1 using KTFCGTPEYLAPEVRR as substrate and [gamma32P]-ATP/Mg2+ by phosphor imaging analysis relative to control
In short: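 Radioactive kinase assay with 0.25 μM PDK1 and [γ32P]ATP. Phosphorylated peptide was captured on P81 phosphocellulose paper and detected by phosphorimaging. Activation is expressed relative to DMSO control (=100%). AC50 is the concentration giving half-maximal activation. Values are the mean of at least two independent experiments.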

[7] = target: T3, Serine/threonine-protein kinase Sgk1 (Homo sapiens) (UniProt O00141); test: Activation of SGK at 2 uM relative to control
T3 sequence (whole entry): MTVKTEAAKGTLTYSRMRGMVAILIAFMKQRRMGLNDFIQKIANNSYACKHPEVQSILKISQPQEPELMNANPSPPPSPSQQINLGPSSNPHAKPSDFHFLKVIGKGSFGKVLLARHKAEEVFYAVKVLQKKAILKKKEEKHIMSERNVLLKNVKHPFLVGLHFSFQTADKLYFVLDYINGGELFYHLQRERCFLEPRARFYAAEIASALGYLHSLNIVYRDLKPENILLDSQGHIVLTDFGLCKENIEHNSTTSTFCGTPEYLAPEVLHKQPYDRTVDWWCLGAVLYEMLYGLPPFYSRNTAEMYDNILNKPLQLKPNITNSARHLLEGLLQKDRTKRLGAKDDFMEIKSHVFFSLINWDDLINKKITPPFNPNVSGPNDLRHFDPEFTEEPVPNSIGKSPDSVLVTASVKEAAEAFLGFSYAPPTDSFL

[8] = target: Ribosomal protein S6 kinase beta-1 (Homo sapiens) (UniProt P23443); test: Activation of S6K1 at 2 uM relative to control
[9] = target: T3, Serine/threonine-protein kinase Sgk1 (Homo sapiens); test: Activation of SGK at 50 uM relative to control
[10] = target: T2, 3-phosphoinositide-dependent protein kinase 1 (Homo sapiens); test: Increase in thermal stability of PDK1 by differential scanning fluorimetry relative to control; in short: as §1
[11] = Activation of MSK at 2 uM relative to control
[12] = Activation of MSK at 50 uM relative to control
[13] = target: Ribosomal protein S6 kinase beta-1 (Homo sapiens) (UniProt P23443); test: Activation of S6K1 at 50 uM relative to control
[14] = target: Serine/threonine-protein kinase N2 (Homo sapiens) (UniProt Q16513); test: Activation of PRK2 at 2 uM relative to control
[15] = Activation of PKA at 2 uM relative to control
[16] = Activation of PKA at 50 uM relative to control
[17] = target: T4, 3-phosphoinositide-dependent protein kinase 1 (Homo sapiens, UniProt O15530); test: Increase in thermal stability of PDK1 by differential scanning fluorimetry; in short: as §1
T4 sequence (O15530 whole entry): T2 sequence (whole entry)

[18] = Activation of RSK at 2 uM relative to control
[19] = target: RAC-alpha serine/threonine-protein kinase (Homo sapiens) (UniProt P31749); test: Activation of PKBalpha at 2 uM relative to control
[20] = target: RAC-alpha serine/threonine-protein kinase (Homo sapiens) (UniProt P31749); test: Activation of PKBalpha at 50 uM relative to control
[21] = target: T4, 3-phosphoinositide-dependent protein kinase 1; test: Binding affinity to PDK1

Sequence of Ribosomal protein S6 kinase beta-1 (Homo sapiens) (P23443 whole entry, looked up): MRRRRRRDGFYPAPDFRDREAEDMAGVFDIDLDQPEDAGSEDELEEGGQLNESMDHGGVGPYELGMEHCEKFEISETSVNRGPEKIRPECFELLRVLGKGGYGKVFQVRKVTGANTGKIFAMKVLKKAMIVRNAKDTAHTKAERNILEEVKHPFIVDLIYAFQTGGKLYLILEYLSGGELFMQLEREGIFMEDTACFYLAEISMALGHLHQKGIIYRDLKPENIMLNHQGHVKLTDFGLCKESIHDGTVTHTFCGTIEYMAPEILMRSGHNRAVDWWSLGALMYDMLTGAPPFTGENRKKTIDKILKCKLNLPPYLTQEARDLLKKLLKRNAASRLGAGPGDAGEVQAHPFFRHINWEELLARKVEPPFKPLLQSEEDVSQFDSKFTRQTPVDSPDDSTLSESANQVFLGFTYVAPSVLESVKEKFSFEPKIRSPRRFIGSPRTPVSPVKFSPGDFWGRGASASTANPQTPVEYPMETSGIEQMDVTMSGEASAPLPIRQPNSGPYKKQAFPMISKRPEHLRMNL
Sequence of RAC-alpha serine/threonine-protein kinase (Homo sapiens) (P31749 whole entry): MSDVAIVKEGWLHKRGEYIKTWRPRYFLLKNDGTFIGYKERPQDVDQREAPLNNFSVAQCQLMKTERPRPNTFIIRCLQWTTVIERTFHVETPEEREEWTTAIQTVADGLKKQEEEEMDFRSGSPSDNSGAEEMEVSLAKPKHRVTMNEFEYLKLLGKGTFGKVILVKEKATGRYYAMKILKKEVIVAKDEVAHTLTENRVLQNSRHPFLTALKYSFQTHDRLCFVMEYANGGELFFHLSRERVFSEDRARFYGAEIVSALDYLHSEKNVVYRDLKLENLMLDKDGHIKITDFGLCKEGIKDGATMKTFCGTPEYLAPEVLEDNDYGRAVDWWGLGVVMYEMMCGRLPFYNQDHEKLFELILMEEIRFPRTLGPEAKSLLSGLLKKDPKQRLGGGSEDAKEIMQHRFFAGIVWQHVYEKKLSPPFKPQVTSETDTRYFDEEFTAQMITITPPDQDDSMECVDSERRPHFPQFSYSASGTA
Sequence of Serine/threonine-protein kinase N2 (Homo sapiens) (Q16513 whole entry, looked up): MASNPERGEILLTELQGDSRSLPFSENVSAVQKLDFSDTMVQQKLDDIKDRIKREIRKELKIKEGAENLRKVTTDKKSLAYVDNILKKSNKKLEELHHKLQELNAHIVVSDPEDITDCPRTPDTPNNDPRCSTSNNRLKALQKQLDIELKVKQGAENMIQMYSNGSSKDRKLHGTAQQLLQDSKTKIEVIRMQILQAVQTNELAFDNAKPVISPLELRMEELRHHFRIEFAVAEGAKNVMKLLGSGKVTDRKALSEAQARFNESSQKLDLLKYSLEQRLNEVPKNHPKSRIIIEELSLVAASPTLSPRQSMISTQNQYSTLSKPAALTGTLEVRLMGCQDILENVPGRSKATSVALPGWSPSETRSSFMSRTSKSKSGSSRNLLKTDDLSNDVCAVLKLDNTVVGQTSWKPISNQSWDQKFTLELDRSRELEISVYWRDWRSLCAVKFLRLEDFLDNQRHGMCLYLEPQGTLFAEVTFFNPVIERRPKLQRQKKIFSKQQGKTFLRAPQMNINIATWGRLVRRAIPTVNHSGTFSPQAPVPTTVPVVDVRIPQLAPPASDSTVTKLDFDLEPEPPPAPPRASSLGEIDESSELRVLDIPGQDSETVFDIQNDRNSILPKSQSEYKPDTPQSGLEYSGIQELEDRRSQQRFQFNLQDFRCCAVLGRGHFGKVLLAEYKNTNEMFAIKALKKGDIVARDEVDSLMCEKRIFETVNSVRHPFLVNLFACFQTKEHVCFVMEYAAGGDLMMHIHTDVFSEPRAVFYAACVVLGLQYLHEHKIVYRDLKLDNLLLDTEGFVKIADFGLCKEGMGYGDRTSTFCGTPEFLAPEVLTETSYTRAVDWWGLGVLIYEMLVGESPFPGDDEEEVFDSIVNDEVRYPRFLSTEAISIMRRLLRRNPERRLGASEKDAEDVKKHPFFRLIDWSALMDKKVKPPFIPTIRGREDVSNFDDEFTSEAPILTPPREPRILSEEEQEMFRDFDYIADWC

Molecule: O=C(CC(c1ccccc1)C(C(=O)O)C(=O)O)c1ccc(C(F)(F)F)cc1 (racemic)
Activity [1]: inactive
Drug uptake (L6): Not Active
Activity [2]: 67.6 µM
Activity [3]: inactive
Activity [4]: 140%
Activity [5]: inactive
max activation [6]: 5.5
Activity [7]: inactive
Activity [8]: 82%
Activity [9]: inactive
ΔTm [10]: 3.9 °C
Activity [11]: inactive
Activity [12]: inactive
Activity [13]: 46%
Activity [14]: inactive
Activity [15]: inactive
Activity [16]: 80%
EC50 [17]: 85.8 µM
Activity [18]: inactive
Activity [19]: inactive
Activity [20]: inactive

Molecule: O=C(CC(c1ccc(Cl)cc1)C(C(=O)O)C(=O)O)c1ccc(Cl)cc1 (racemic)
max activation [6]: 2

Molecule: O=C(O)CC(CC(=O)c1ccc(Cl)cc1)c1ccc(Cl)cc1 (racemic)
max activation [6]: inactive

Molecule: O=C(CC(c1ccccc1)C(C(=O)O)C(=O)O)c1ccc2c(c1)[nH]c1ccccc12 (racemic)
Activity [2]: 18.2 µM
max activation [6]: 3.6
ΔTm [10]: 4.9 °C
EC50 [17]: 30.2 µM

Molecule: O=C(CC(c1ccccc1)C(C(=O)O)C(=O)O)c1cccc(Cl)c1 (racemic)
max activation [6]: 2.6

Molecule: O=C(O)CC(CC(=O)c1ccc(Br)cc1)c1ccccc1 (racemic)
max activation [6]: 2

Molecule: O=C(O)CC(CC(=O)c1ccc(Oc2ccccc2)cc1)c1ccccc1 (racemic)
max activation [6]: 2.8

Molecule: O=C(CC(c1ccc2ccccc2c1)C(C(=O)O)C(=O)O)c1ccc2ccccc2c1 (racemic)
max activation [6]: 4.8

Molecule: O=C(O)/C=C(/CCc1ccc(Cl)cc1)c1ccccc1
Activity [1]: inactive
Activity [3]: inactive
Activity [5]: inactive
Activity [7]: inactive
Activity [8]: inactive
Activity [9]: inactive
Activity [13]: 84%
Activity [14]: inactive
Activity [15]: inactive
Activity [16]: 74%
Activity [19]: inactive
Activity [20]: inactive

Molecule: O=C(CC(c1ccccc1)C(C(=O)O)C(=O)O)c1ccc(I)cc1 (racemic)
Activity [2]: 30.9 µM
max activation [6]: 4
ΔTm [10]: 5.2 °C
EC50 [17]: 60 µM

Molecule: O=C(O)CC(CC(=O)c1ccc2c(ccc3ccccc32)c1)c1ccccc1 (racemic)
max activation [6]: 1.5

Molecule: O=C(O)CC(CC(=O)c1ccc2cc(O)ccc2c1)c1ccccc1 (racemic)
max activation [6]: 3

Molecule: O=C(C[C@@H](c1ccccc1)C(C(=O)O)C(=O)O)c1ccc(C(F)(F)F)cc1
max activation [6]: 2

Molecule: O=C(CC(c1ccc(Cl)cc1)C(C(=O)O)C(=O)O)c1ccc(Br)cc1 (racemic)
max activation [6]: 3

Molecule: O=C(O)CC(CC(=O)c1ccc(I)cc1)c1ccccc1 (racemic)
max activation [6]: 4

Molecule: O=C(O)CC(CC(=O)c1cccc(Cl)c1)c1ccccc1 (racemic)
max activation [6]: 2.5

Molecule: O=C(O)CC(CC(=O)c1ccc(Cl)cc1)c1ccccc1 (racemic)
max activation [6]: 3

Molecule: O=C(O)CC(CC(=O)c1ccc(C(F)(F)F)cc1)c1ccccc1 (racemic)
max activation [6]: 4

Molecule: H-REPRILSEEEQEMFRDFDYIADWC-OH
Kd [21]: 43 nM
Activity [2]: 3.1 µM
max activation [6]: 3.4
ΔTm [10]: 7.3 °C
EC50 [17]: 14.2 µM

Molecule: O=C(CC(c1ccccc1)C(C(=O)O)C(=O)O)c1c[nH]c2ccccc12 (racemic)
max activation [6]: 3

Molecule: O=C(CC(c1cc(-c2ccccc2)cs1)C(C(=O)O)C(=O)O)c1ccc(C(F)(F)F)cc1 (racemic)
max activation [6]: inactive

Molecule: O=C(CC(c1ccc(Cl)cc1)C(C(=O)O)C(=O)O)c1ccc(I)cc1 (racemic)
max activation [6]: 3.8

Further lines, results first:

max activation [6]: 2.5
Molecule: O=C(O)CC(CC(=O)c1ccc2ccccc2c1)c1ccccc1 (racemic)

Activity [1]: inactive
Activity [3]: inactive
Activity [4]: 160%
Activity [5]: inactive
max activation [6]: 4
Activity [7]: inactive
Activity [8]: 84%
Activity [9]: inactive
Activity [11]: inactive
Activity [12]: inactive
Activity [13]: 47%
Activity [14]: inactive
Activity [15]: inactive
Activity [16]: inactive
Activity [18]: inactive
Activity [19]: inactive
Activity [20]: inactive
Molecule: O=C(CC(c1ccccc1)C(C(=O)O)C(=O)O)c1ccc(Cl)cc1 (racemic)

max activation [6]: 2
Molecule: CCc1ccc(C(=O)CC(CC(=O)O)c2ccccc2)cc1 (racemic)

max activation [6]: 4
Molecule: O=C(CC(c1ccccc1)C(C(=O)O)C(=O)O)c1ccc2ccccc2c1 (racemic)

max activation [6]: 3.5
Molecule: O=C(CC(c1ccc(Cl)cc1)C(C(=O)O)C(=O)O)c1ccc(C(F)(F)F)cc1 (racemic)

max activation [6]: 3.7
Molecule: O=C(CC(c1ccccc1)C(C(=O)O)C(=O)O)c1ccc(Br)cc1 (racemic)

max activation [6]: inactive
Molecule: O=C(O)CC(CC(=O)c1ccc(C(F)(F)F)cc1)c1ccc(Cl)cc1 (racemic)

max activation [6]: 2.5
Molecule: O=C(O)CC(CC(=O)c1ccc(I)cc1)c1ccc(Cl)cc1 (racemic)

max activation [6]: 7
Molecule: O=C(CC(c1ccccc1)C(C(=O)O)C(=O)O)c1ccc(Oc2ccccc2)cc1 (racemic)

max activation [6]: 3.7
Molecule: O=C(CC(c1ccccc1)C(C(=O)O)C(=O)O)c1ccc2c(ccc3ccccc32)c1 (racemic)

max activation [6]: 3.6
Molecule: COc1ccc2cc(C(=O)CC(c3ccccc3)C(C(=O)O)C(=O)O)ccc2c1 (racemic)

max activation [6]: 3
Molecule: CCc1ccc(C(=O)CC(c2ccc(Cl)cc2)C(C(=O)O)C(=O)O)cc1 (racemic)

max activation [6]: 5
Molecule: CCc1ccc(C(=O)CC(c2ccccc2)C(C(=O)O)C(=O)O)cc1 (racemic)

Activity [2]: 18.9 µM
max activation [6]: 3.6
ΔTm [10]: 2.4 °C
EC50 [17]: 13 µM
Molecule: O=C(CC(c1ccc2ccccc2c1)C(C(=O)O)C(=O)O)c1ccc(I)cc1 (racemic)

max activation [6]: inactive
Molecule: O=C(CC(c1ccc(Cl)cc1)C(C(=O)O)C(=O)O)c1ccc(O)cc1 (racemic)

max activation [6]: 5.5
Molecule: O=C(C[C@H](c1ccccc1)C(C(=O)O)C(=O)O)c1ccc(C(F)(F)F)cc1

max activation [6]: 3.4
Molecule: O=C(O)CC(CC(=O)c1ccc2ccccc2c1)c1ccc2ccccc2c1 (racemic)

Source: ChEMBL document CHEMBL2176944, “2-(3-Oxo-1,3-diphenylpropyl)malonic acids as potent allosteric ligands of the PIF pocket of phosphoinositide-dependent kinase-1: development and prodrug concept” (J Med Chem, 2012)
